In data set [1] the target is T1, Cathepsin S (Homo sapiens, UniProt P25774). The experiment in a line: Inhibition of human cathepsin-S.
Target sequence in this assay (P25774 whole entry): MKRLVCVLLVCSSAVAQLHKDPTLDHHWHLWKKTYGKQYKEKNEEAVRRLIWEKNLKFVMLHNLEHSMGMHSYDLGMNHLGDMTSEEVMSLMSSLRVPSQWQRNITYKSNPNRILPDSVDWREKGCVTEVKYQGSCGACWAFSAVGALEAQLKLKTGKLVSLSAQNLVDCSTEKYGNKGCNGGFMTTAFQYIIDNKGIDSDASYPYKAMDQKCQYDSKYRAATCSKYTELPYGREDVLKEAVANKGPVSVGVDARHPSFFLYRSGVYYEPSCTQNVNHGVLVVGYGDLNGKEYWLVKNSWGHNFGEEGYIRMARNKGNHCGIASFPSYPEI
The target of a further data set is Cytochrome P450 2C19 (Homo sapiens, UniProt P33261). In words: Inhibition of CYP2C19 (unknown origin) by fluorescence detection method. It is filed as ADME.
The nature of data set [2]: Cmax in ICR mouse at 5 mg/kg, iv and 10 mg/kg, po. In kind it is ADME, organism-based. The conditions noted are these: in vivo. The procedure, abridged: (§1)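 Single dose given orally (10 mg/kg) or intravenously (5 mg/kg) to male ICR mice, 7 weeks old, n = 3 per route; pharmacokinetic parameters derived from these dosings.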
For data set [3], the target named is T1, Cathepsin S. In words: Inhibition of cathepsin-S in human Jiyoye cells assessed as conversion of invariant chain Lip10 to CLIP. It is filed as cell-based. The procedure, abridged:
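Jiyoye cells were stimulated with IFN-γ and treated with the inhibitor at 1, 10, 100 and 1000 nM, alongside untreated controls. The read-out was Lip10 accumulation.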
Target sequence in this assay (P25774 115-331 limits assumed): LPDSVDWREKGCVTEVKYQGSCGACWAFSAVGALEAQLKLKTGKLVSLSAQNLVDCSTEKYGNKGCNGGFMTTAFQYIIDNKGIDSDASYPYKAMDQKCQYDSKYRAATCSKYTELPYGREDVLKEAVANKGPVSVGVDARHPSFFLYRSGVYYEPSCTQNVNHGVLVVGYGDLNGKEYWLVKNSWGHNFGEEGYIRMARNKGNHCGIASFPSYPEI

The target in a further data set is Cytochrome P450 2C9 (Homo sapiens, UniProt P11712). The experiment in a line: Inhibition of CYP2C9 (unknown origin) by fluorescence detection method. It is filed as ADME.
The target in the next data set is Cytochrome P450 3A4 (Homo sapiens, UniProt P08684). The experiment in a line: Inhibition of CYP3A4 (unknown origin) by fluorescence detection method. It is filed as ADME.
Another data set deals with Cytochrome P450 2D6 (Homo sapiens, UniProt P10635). In words: Inhibition of CYP2D6 (unknown origin) by fluorescence detection method. In kind it is ADME.
Data set [4] in a line: Metabolic stability in rat liver microsomes assessed as compound remaining at 5 uM after 60 mins. In kind it is ADME, Microsome. Conditions: read-out: Stability. The procedure, abridged:
(§2)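 Compound at 5 µM incubated 60 min with mouse, rat, dog or human liver microsomes, in duplicate; result given as percentage of parent remaining.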
(In general: Liver microsomes are vesicles of endoplasmic reticulum, rich in cytochrome P450 enzymes.)

A short description of data set [5]: Cmax in Sprague-Dawley rat at 5 mg/kg, iv and 10 mg/kg, po. It is filed as ADME, organism-based. Conditions: in vivo. The procedure, abridged: (§3)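 Male Sprague–Dawley rats, 7 weeks of age, received one oral dose of 10 mg/kg or one intravenous dose of 5 mg/kg (n = 3 each); pharmacokinetic parameters determined.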
Data set [6] can be described thus: Oral bioavailability in Sprague-Dawley rat at 10 mg/kg. It is filed as ADME, organism-based. The conditions noted are these: in vivo. In short, it runs like this: as §3
A short description of data set [7]: Half life in ICR mouse at 5 mg/kg, iv and 10 mg/kg, po. In kind it is ADME, organism-based. Conditions: in vivo. In short, it runs like this: as §1
Data set [8] in a line: Oral bioavailability in ICR mouse at 10 mg/kg. It is filed as ADME, organism-based. The conditions noted are these: in vivo. The procedure, abridged:
as §1

Data set [9] in a line: Half life in beagle dog at 1 mg/kg, iv and 10 mg/kg, po. In kind it is ADME, organism-based, Canis lupus familiaris. Conditions: in vivo. The procedure, abridged:
(§4)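 Male beagle dogs aged 14 months dosed once, 10 mg/kg orally or 1 mg/kg intravenously, n = 3 per route; pharmacokinetic parameters calculated.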

A short description of data set [10]: Oral bioavailability in beagle dog at 10 mg/kg. In kind it is ADME, organism-based, Canis lupus familiaris. Conditions: in vivo. The procedure, abridged:
as §4

A short description of data set [11]: Half life in Sprague-Dawley rat at 5 mg/kg, iv and 10 mg/kg, po. The conditions noted are these: in vivo. It is filed as ADME, organism-based. The procedure, abridged: as §3
A short description of data set [12]: AUC (0 to 24 hrs) in ICR mouse at 5 mg/kg, iv and 10 mg/kg, po. The conditions noted are these: plasma. It is filed as ADME, organism-based. In short, it runs like this: as §1
Data set [13] can be described thus: AUC (0 to 24 hrs) in beagle dog at 1 mg/kg, iv and 10 mg/kg, po. It is filed as ADME, organism-based, Canis lupus familiaris. Conditions: plasma. In short, it runs like this: as §4
Data set [14] can be described thus: Metabolic stability in mouse liver microsomes assessed as compound remaining at 5 uM after 60 mins. In kind it is ADME, Microsome. The conditions noted are these: read-out: Stability. In short, it runs like this:
as §2

A further data set has as its target T2, Cathepsin K (Homo sapiens, UniProt P43235).
T2 sequence (P43235 whole entry): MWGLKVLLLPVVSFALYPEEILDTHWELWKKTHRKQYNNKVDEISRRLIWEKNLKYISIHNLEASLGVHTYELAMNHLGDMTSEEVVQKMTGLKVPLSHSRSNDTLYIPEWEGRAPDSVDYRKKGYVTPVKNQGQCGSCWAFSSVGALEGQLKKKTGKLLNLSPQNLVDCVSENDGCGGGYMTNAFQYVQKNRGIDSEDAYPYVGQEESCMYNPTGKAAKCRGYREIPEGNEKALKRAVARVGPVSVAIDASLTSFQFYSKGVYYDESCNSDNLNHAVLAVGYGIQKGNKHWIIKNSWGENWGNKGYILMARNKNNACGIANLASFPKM
The experiment in a line: Inhibition of human cathepsin-K. In short, it runs like this:
(§5)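 Human cathepsin B and K activity measured with a SensoLyte 520 cathepsin activity assay kit; LHVS as pan-cathepsin positive control.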

Data set [15] can be described thus: Metabolic stability in human liver microsomes assessed as compound remaining at 5 uM after 60 mins. In kind it is ADME, Microsome. Conditions: read-out: Stability. The procedure, abridged: as §2
A further data set addresses T3, Cytochrome P450 1A2 (Homo sapiens, UniProt P05177).
T3 sequence (P05177 whole entry): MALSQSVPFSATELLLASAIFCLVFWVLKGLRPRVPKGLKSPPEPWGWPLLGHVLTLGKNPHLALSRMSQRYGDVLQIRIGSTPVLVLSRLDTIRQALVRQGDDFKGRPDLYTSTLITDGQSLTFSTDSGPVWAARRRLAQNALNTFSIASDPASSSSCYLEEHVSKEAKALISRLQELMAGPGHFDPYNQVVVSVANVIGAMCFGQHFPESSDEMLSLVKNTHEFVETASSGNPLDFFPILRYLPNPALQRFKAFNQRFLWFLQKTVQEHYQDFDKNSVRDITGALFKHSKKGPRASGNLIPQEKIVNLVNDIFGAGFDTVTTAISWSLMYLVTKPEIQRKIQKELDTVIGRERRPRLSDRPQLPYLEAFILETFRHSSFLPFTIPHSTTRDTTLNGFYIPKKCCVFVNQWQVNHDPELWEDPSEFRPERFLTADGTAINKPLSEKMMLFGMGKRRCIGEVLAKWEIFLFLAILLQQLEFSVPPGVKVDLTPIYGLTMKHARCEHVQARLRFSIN
The experiment in a line: Inhibition of CYP1A2 (unknown origin) by fluorescence detection method. In kind it is ADME.

Data set [16] is described as follows: AUC (0 to 24 hrs) in Sprague-Dawley rat at 5 mg/kg, iv and 10 mg/kg, po. It is filed as ADME, organism-based. The conditions noted are these: plasma. In short, it runs like this: as §3
The test system of another data set is Mus musculus. The experiment in a line: Antiarthritic activity in DBA1/J mouse assessed as decrease in collagen-induced arthritis score and degree of paw swelling at 30 mg/kg, po qd for 14 days. It is filed as functional, organism-based. More on the design: dose 30 mg/kg. The procedure, abridged:
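Male DBA1/J mice (8 weeks, n = 7/group) immunized intradermally at tail base with bovine type II collagen in complete Freund's adjuvant, boosted 3 weeks later with collagen in incomplete Freund's adjuvant. Oral dosing once daily at 30 mg/kg in 10% hydroxypropyl-β-cyclodextrin/water, or vehicle, for 14 days. Arthritis score and paw swelling graded per paw every 2–3 days for 2 weeks from day 10 post-boost.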

The nature of data set [17]: Metabolic stability in dog liver microsomes assessed as compound remaining at 5 uM after 60 mins. It is filed as ADME, Canis lupus familiaris, Microsome. Conditions: read-out: Stability. The procedure, abridged: as §2
Data set [18] in a line: Cmax in beagle dog at 1 mg/kg, iv and 10 mg/kg, po. The conditions noted are these: in vivo. It is filed as ADME, organism-based, Canis lupus familiaris. The procedure, abridged: as §4
The next data set deals with Cathepsin B (Homo sapiens, UniProt P07858). In words: Inhibition of human cathepsin-B. The procedure, abridged:
as §5

The source made the active and inactive calls.

Broadly, the IC50 is the midpoint of a concentration-inhibition curve. High values mean lower potency, low ones higher potency. As usually defined, the Cmax is the peak of the concentration-time curve. A word on the bioavailability: it is dose-corrected exposure relative to a reference, in per cent. A low value points to little systemic uptake. For orientation: half-life means the time needed for the level to fall by half in the phase considered. The AUC(0-t) is the area under the concentration-time curve up to a stated or last time point. The low end stands for low exposure, the high end for high exposure.

Sequence of Cytochrome P450 3A4 (P08684 whole entry): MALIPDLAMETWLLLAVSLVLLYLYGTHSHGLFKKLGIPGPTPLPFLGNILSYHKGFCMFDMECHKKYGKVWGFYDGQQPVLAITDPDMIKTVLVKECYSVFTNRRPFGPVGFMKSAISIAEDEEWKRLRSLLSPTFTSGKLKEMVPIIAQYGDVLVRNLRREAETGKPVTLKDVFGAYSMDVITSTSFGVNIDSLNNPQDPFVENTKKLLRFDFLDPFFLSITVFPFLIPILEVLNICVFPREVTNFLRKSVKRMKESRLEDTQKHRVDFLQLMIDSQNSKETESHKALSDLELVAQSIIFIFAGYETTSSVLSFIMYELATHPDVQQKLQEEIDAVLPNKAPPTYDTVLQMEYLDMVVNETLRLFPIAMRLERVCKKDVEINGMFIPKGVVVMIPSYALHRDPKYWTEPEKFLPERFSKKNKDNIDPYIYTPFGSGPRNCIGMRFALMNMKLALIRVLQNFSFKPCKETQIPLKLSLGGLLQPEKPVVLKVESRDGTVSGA
Sequence of Cytochrome P450 2D6 (P10635 whole entry): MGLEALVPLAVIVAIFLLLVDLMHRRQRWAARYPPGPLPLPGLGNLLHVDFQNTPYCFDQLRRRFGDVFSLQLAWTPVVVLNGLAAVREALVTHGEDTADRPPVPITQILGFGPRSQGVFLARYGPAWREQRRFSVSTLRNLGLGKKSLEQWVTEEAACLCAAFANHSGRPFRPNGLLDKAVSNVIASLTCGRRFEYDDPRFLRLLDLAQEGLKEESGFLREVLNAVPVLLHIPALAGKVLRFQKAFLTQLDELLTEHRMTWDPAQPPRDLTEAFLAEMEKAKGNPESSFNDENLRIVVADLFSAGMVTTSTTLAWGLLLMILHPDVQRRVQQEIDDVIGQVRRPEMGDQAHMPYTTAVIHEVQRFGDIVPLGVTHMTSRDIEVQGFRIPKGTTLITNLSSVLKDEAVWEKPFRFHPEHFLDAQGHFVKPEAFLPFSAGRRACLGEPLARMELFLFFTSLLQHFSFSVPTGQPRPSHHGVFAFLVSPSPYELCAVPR
Sequence of Cytochrome P450 2C9 (P11712 whole entry): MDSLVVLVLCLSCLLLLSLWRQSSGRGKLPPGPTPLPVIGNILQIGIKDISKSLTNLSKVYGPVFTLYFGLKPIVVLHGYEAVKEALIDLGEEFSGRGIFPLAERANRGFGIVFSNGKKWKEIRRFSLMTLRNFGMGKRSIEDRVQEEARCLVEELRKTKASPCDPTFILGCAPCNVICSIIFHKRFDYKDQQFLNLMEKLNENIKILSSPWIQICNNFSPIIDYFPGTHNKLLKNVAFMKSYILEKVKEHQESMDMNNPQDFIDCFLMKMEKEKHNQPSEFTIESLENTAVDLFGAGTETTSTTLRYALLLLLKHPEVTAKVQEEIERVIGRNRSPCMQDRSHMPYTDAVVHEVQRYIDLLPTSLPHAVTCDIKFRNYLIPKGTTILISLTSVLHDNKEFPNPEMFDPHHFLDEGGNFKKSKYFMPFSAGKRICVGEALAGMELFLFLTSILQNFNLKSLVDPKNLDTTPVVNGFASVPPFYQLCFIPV
Sequence of Cytochrome P450 2C19 (P33261 whole entry): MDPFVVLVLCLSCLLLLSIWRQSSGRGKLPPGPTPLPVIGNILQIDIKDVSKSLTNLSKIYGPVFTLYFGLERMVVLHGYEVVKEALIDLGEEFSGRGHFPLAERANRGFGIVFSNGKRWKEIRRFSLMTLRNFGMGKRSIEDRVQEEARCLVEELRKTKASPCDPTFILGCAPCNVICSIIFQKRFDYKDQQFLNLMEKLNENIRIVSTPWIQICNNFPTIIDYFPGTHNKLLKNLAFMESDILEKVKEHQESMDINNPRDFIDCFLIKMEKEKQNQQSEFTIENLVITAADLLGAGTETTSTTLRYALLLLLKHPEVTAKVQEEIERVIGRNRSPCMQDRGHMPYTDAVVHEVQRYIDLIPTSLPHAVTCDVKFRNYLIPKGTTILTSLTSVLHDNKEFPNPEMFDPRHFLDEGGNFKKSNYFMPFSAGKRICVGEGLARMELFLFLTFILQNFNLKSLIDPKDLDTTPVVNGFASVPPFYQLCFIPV

Regarding `CCC(NC(=O)[C@@H]1C[C@@H](S(=O)(=O)c2ccccc2)CN1)C(=O)c1nc2ccccc2o1` (some centres not stated), at Cathepsin S [1], the 50% inhibitory concentration (IC50) worked out at 156 nM.
On to `CC[C@H](NC(=O)[C@@H]1C[C@@H](S(=O)(=O)c2ccccc2)CN1C(C)=O)C(=O)c1nc2ccccc2o1`, for which the half-inhibitory concentration (IC50) on Cytochrome P450 2C19 was > 20000 nM; on Cytochrome P450 2C9, 5000 nM; at Cytochrome P450 3A4, 9950 nM; against Cytochrome P450 2D6 it was > 20000 nM; against Cathepsin K, > 10000 nM; at Cytochrome P450 1A2 it was > 20000 nM. Moreover, the half-inhibitory concentration (IC50) was 3.3 nM on Cathepsin S [1] and > 10000 nM on Cathepsin B. Further, the highest concentration (Cmax) in data set [2] was 1910 ng/mL; in data set [5], 3520 ng/mL; in data set [18], 3820 ng/mL. The inhibition result at Cathepsin S [3] was “Active”. Further, the remaining at 1 h, 5 µM in data set [4] worked out at 37%; in data set [14] it was 37%; in [15], 70%; in data set [17], 47%. Further, the bioavailability was 64.8% in data set [6], 28.7% in [8] and 48.6% in [10]. The half-life was 1.6 h in data set [7], 3.7 h in data set [9] and 2.1 h in data set [11]. Moreover, the exposure AUC(0-t) in [12] was 1030 ng·h/mL; in data set [13], 5050 ng·h/mL; in [16], 7250 ng·h/mL. Further, in the data set with Mus musculus, the outcome was Active.
Consider `CCC(NC(=O)[C@@H]1C[C@@H](S(=O)(=O)c2ccccc2)CN1CC(C)=O)C(=O)c1nc2ccccc2o1` (some centres not stated), for which the IC50 against Cathepsin S [1] worked out at 45.4 nM.
Same read-out and setting: the same measure for `CC(=O)N1C[C@H](S(=O)(=O)c2ccccc2)C[C@H]1C(=O)NC(C)C(=O)c1nc2ccccc2o1` (some centres not stated): 18.1 nM.
At Cathepsin S [1], `CCC(NC(=O)[C@@H]1C[C@@H](S(=O)(=O)c2ccccc2)CN1C(=O)N1CCCC1)C(=O)c1nc2ccccc2o1` (some centres not stated) gave an IC50 of 3.7 nM.
Take `CCC(NC(=O)[C@@H]1C[C@@H]([S@](=O)c2ccccc2)CN1C(C)=O)C(=O)c1nc2ccccc2o1` (some centres not stated): the 50% inhibitory concentration (IC50) on Cathepsin S [1] is 83.7 nM.
As for `CCC(NC(=O)[C@@H]1C[C@@H](Sc2ccccc2)CN1C(C)=O)C(=O)c1nc2ccccc2o1` (some centres not stated), on Cathepsin S [1], the IC50 was 20.7 nM. Compared with the last compound, the IC50 is about 4-fold lower.
On to `CCC(NC(=O)[C@@H]1C[C@@H](S(=O)(=O)c2ccccc2)CN1C(=O)c1ccncc1)C(=O)c1nc2ccccc2o1` (some centres not stated), for which half-maximal inhibition at Cathepsin S [1] (IC50) was put at 3.3 nM.
Regarding `CC(=O)N1C[C@H](S(=O)(=O)c2ccccc2)C[C@H]1C(=O)NC(C(=O)c1nc2ccccc2o1)C(C)C` (some centres not stated), the IC50 at Cathepsin S [1] turned out to be 24.6 nM.
Take `CCC(NC(=O)[C@@H]1C[C@@H](S(=O)(=O)c2ccccc2)CN1C(=O)c1ccc(-c2ccccc2)cc1)C(=O)c1nc2ccccc2o1` (some centres not stated): the IC50 on Cathepsin K was > 10000 nM; on Cathepsin S [1], 4.1 nM; at Cathepsin B, > 10000 nM.
Take `CCC(NC(=O)[C@@H]1C[C@@H](S(=O)(=O)c2ccccc2)CN1C(=O)C1CCCCC1)C(=O)c1nc2ccccc2o1` (some centres not stated): the values for the concentration for half-maximal inhibition (IC50) against Cathepsin K, on Cathepsin S [1] and against Cathepsin B were > 10000 nM, 3.3 nM and > 10000 nM, respectively.
Regarding `CCC(NC(=O)[C@@H]1C[C@@H](S(=O)(=O)c2ccccc2)CN1C(=O)C(F)(F)F)C(=O)c1nc2ccccc2o1` (some centres not stated), the IC50 on Cathepsin S [1] worked out at 2.7 nM.
Compound `CCC(NC(=O)[C@@H]1C[C@@H](S(=O)(=O)c2ccccc2)CN1c1ccccc1)C(=O)c1nc2ccccc2o1` (some centres not stated) registered a half-inhibitory concentration (IC50) on Cathepsin S [1] of 12.4 nM.
On to `CC(C)C[C@@H](NC(=O)N1CCOCC1)C(=O)N[C@@H](/C=C/S(=O)(=O)c1ccccc1)CCc1ccccc1`, for which the IC50 on Cathepsin K was 4 nM; against Cathepsin S [1], 1.9 nM; at Cathepsin B it was 3 nM.
In turn, `CCC(=O)N1C[C@H](S(=O)(=O)c2ccccc2)C[C@H]1C(=O)NC(CC)C(=O)c1nc2ccccc2o1` (some centres not stated) had a half-maximal inhibitory concentration (IC50) at Cathepsin S [1] of 3.1 nM.
For `CCC(NC(=O)[C@@H]1C[C@@H](S(=O)(=O)c2ccccc2)CN1C(=O)CCOC)C(=O)c1nc2ccccc2o1` (some centres not stated), on Cathepsin S [1], the half-maximal inhibitory concentration (IC50) came to 3.3 nM. This IC50 and that of the compound before are within 1.5-fold of each other.

Source of the values: ChEMBL document CHEMBL2380281, “Synthesis of proline analogues as potent and selective cathepsin S inhibitors” (Bioorg Med Chem Lett, 2013).
